Source: ChEMBL document CHEMBL4177755, “Combating Drug-Resistant Fungi with Novel Imperfectly Amphipathic Palindromic Peptides” (J Med Chem, 2018)

Legend:
Candida albicans [1] = assay: Fungicidal activity against Candida albicans SP3876 after 96 hrs; assay type: functional; conditions: SP3876, 96 h, read-out: MFC99.9
How it was run: (§1)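 After the 48 h, 28 °C broth microdilution in MOPS-buffered RPMI 1640 (inoculum (0.5−1) × 10^3 CFU/mL), 50 μL from each well was plated on YM agar for a further 48 h at 28 °C. MFC is the lowest concentration killing at least 99.9% of cells. Triplicate, three biological replicates.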

Erythrocyte = assay: Hemolytic activity in human RBC after 1 hr; assay type: ADME, cell-based
How it was run: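 Fresh human erythrocytes, diluted 10-fold in PBS pH 7.4, were mixed with equal volumes of peptide and held 1 h at 37 °C. After centrifugation at 1000g, supernatant hemoglobin was read at 576 nm. PBS set 0% and 0.1% Triton X-100 set 100% lysis. MHC is the concentration causing 10% hemolysis. At least three experiments were run, each in technical triplicate.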

[2] = tested on: Staphylococcus epidermidis; assay: Bactericidal activity against Staphylococcus epidermidis ATCC 12228; assay type: functional; conditions: read-out: MBC99.9
How it was run: (§2)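 Wells from the 24 h, 37 °C MHB microdilution plates (bacteria at a final (0.5−1) × 10^5 CFU/mL; peptide diluted in 0.2% BSA) were plated on agar and incubated overnight. MBC is the lowest concentration killing >99.9% of cells. Each test was reproduced at least 3 times.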

Candida albicans [3] = assay: Fungicidal activity against Candida albicans SP3902 after 96 hrs; assay type: functional; conditions: SP3902, 96 h, read-out: MFC99.9; how it was run: as §1
Candida parapsilosis [4] = assay: Antifungal activity against Candida parapsilosis cgmcc 2.3989 after 48 hrs by broth microdilution method; assay type: functional; conditions: Lodderomyces parapsilosis, cgmcc 2.3989, 48 h
How it was run: (§3)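 Modified CLSI M27-A2 broth microdilution. Yeast were suspended in MOPS-buffered RPMI 1640 at a final (0.5−1) × 10^3 CFU/mL and mixed 1:1 with peptide serially diluted in 0.2% BSA. Plates were incubated 48 h at 28 °C and read at A492. MIC is the lowest concentration giving 95% inhibition. Run in triplicate with three biological replicates.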

Candida albicans [5] = assay: Antifungal activity against Candida albicans cgmcc 2.2086 in presence of KCl by broth dilution method; assay type: functional
Escherichia coli [6] = assay: Antibacterial activity against Escherichia coli ATCC 25922 after 18 hrs in presence of MgCl2 by broth dilution method; assay type: functional; conditions: ATCC 25922, 18 h
Staphylococcus aureus [7] = assay: Antibacterial activity against Staphylococcus aureus ATCC 29213 after 24 hrs; assay type: functional; conditions: ATCC 29213, 24 h
How it was run: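 Modified NCCLS broth microdilution. Mid-log bacteria at (0.5−1) × 10^5 CFU/mL in MHB were mixed 1:1 with peptide serially diluted in 0.2% BSA and incubated 24 h at 37 °C. Absorbance was read at 492 nm; MIC is the lowest concentration inhibiting 95% of growth. At least 3 repeats.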

Staphylococcus aureus [8] = assay: Bactericidal activity against Staphylococcus aureus ATCC 25923; assay type: functional; conditions: read-out: MBC99.9; how it was run: as §2
Candida albicans [9] = assay: Antifungal activity against Candida albicans SP3931 after 48 hrs by broth microdilution method; assay type: functional; conditions: SP3931, 48 h
How it was run: (§4)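 Modified CLSI M27-A2 broth microdilution. Yeast at (0.5−1) × 10^3 CFU/mL in MOPS-buffered RPMI 1640 was mixed 1:1 with peptide serially diluted in 0.2% BSA and incubated 48 h at 28 °C. Absorbance was read at 492 nm; MIC is the lowest concentration inhibiting 95% of growth. Triplicate, three biological replicates.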

Candida tropicalis = assay: Antifungal activity against Candida tropicalis cgmcc 2.1975 after 48 hrs by broth microdilution method; assay type: functional; conditions: cgmcc 2.1975, 48 h; how it was run: as §3
Candida albicans [10] = assay: Fungicidal activity against fluconazole-resistant Candida albicans 56214 after 96 hrs; assay type: functional; conditions: Candida albicans, 56214, 96 h; read-out: MFC99.9; how it was run: as §1
Candida albicans [11] = assay: Antifungal activity against fluconazole-resistant Candida albicans 56214 after 48 hrs by broth microdilution method; assay type: functional; conditions: Candida albicans, 56214, 48 h; how it was run: as §4
Escherichia coli [12] = assay: Antibacterial activity against Escherichia coli ATCC 25922 after 18 hrs in presence of FeCl3 by broth dilution method; assay type: functional; conditions: ATCC 25922, 18 h
Escherichia coli [13] = assay: Bactericidal activity against Escherichia coli ATCC 25922; assay type: functional; conditions: read-out: MBC99.9; how it was run: as §2
Candida parapsilosis [14] = assay: Fungicidal activity against Candida parapsilosis cgmcc 2.3989 after 96 hrs; assay type: functional; conditions: Lodderomyces parapsilosis, cgmcc 2.3989, 96 h; read-out: MFC99.9
How it was run: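 Wells from the 48 h, 28 °C RPMI 1640/MOPS microdilution plates were plated on YM agar and incubated a further 48 h at 28 °C. MFC is the lowest concentration killing at least 99.9% of cells. Run in triplicate with three biological replicates.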

Escherichia coli [15] = assay: Bactericidal activity against Escherichia coli 1005; assay type: functional; conditions: read-out: MBC99.9; how it was run: as §2
Escherichia coli [16] = assay: Antibacterial activity against Escherichia coli ATCC 25922 after 18 hrs in presence of KCl by broth dilution method; assay type: functional; conditions: ATCC 25922, 18 h
Candida albicans [17] = assay: Antifungal activity against Candida albicans cgmcc 2.2086 in presence of NaCl by broth dilution method; assay type: functional
Escherichia coli [18] = assay: Antibacterial activity against Escherichia coli ATCC 25922 after 18 hrs in presence of ZnCl2 by broth dilution method; assay type: functional; conditions: ATCC 25922, 18 h
Escherichia coli [19] = assay: Antibacterial activity against Escherichia coli ATCC 25922 after 18 hrs in presence of CaCl2 by broth dilution method; assay type: functional; conditions: ATCC 25922, 18 h
Candida albicans [20] = assay: Antifungal activity against Candida albicans 14936 after 48 hrs by broth microdilution method; assay type: functional; conditions: Candida albicans, 14936, 48 h; how it was run: as §4
Candida albicans [21] = assay: Fungicidal activity against Candida albicans 58288 after 96 hrs; assay type: functional; conditions: Candida albicans, 58288, 96 h; read-out: MFC99.9; how it was run: as §1
Candida albicans [22] = assay: Antifungal activity against Candida albicans SP3876 after 48 hrs by broth microdilution method; assay type: functional; conditions: SP3876, 48 h; how it was run: as §4
[23] = tested on: Staphylococcus epidermidis; assay: Antibacterial activity against Staphylococcus epidermidis ATCC 12228 after 24 hrs; assay type: functional; conditions: ATCC 12228, 24 h
How it was run: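 Broth microdilution. Mid-log bacteria in MHB at a final (0.5−1) × 10^5 CFU/mL were mixed with equal volumes of peptide serially diluted in 0.2% BSA. Plates were incubated 24 h at 37 °C and read at A492. MIC is the lowest concentration inhibiting 95% of growth. Each test was repeated at least 3 times.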

Candida albicans [24] = assay: Fungicidal activity against fluconazole-resistant Candida albicans 17546 after 96 hrs; assay type: functional; conditions: Candida albicans, 17546, 96 h; read-out: MFC99.9; how it was run: as §1
Candida albicans [25] = assay: Fungicidal activity against Candida albicans SP3931 after 96 hrs; assay type: functional; conditions: SP3931, 96 h, read-out: MFC99.9; how it was run: as §1
Candida albicans [26] = assay: Antifungal activity against Candida albicans cgmcc 2.2086 after 48 hrs by broth microdilution method; assay type: functional; conditions: cgmcc 2.2086, 48 h; how it was run: as §4
Candida albicans [27] = assay: Antifungal activity against fluconazole-resistant Candida albicans 17546 after 48 hrs by broth microdilution method; assay type: functional; conditions: Candida albicans, 17546, 48 h; how it was run: as §4
[28] = Cytotoxicity against mouse RAW264.7 cells assessed as cell viability at 2 to 64 uM after 24 hrs by MTT assay relative to control; assay type: cell-based; conditions: read-out: Activity
How it was run: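 MTT viability assay. RAW264.7 or HEK293T cells at (1.0−2.0) × 10^5 per well were exposed to a peptide concentration series for 24 h at 37 °C in 5% CO2. MTT was then added at 0.5 mg/mL final for 4 h; formazan was dissolved in DMSO and read at 570 nm. Results average three independent trials.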

| Substance | MFC (Candida albicans [1]) [µM] | HC10 (Erythrocyte) [µM] | MBC [2] [µM] | MFC (Candida albicans [3]) [µM] | MIC95 (Candida parapsilosis [4]) [µM] | MIC (Candida albicans [5]) [µM] | MIC (Escherichia coli [6]) [µM] | MIC95 (Staphylococcus aureus [7]) [µM] | MBC (Staphylococcus aureus [8]) [µM] | MIC95 (Candida albicans [9]) [µM] | MIC95 (Candida tropicalis) [µM] | MFC (Candida albicans [10]) [µM] | MIC95 (Candida albicans [11]) [µM] | MIC (Escherichia coli [12]) [µM] | MBC (Escherichia coli [13]) [µM] | MFC (Candida parapsilosis [14]) [µM] | MBC (Escherichia coli [15]) [µM] | MIC (Escherichia coli [16]) [µM] | MIC (Candida albicans [17]) [µM] | MIC (Escherichia coli [18]) [µM] | other results |
| --- | --- | --- | --- | --- | --- | --- | --- | --- | --- | --- | --- | --- | --- | --- | --- | --- | --- | --- | --- | --- | --- |
| H-WWRRWRRWW-NH2 | 4 | > 128 | 8 | 8 | 32 | 16 | 4 | 4 | 8 | 16 | 4 | 8 | 4 | 4 | 32 | 64 | 8 | 8 | 16 | 16 | MIC (Escherichia coli [19]): 32 µM; MIC95 (Candida albicans [20]): 8 µM; MFC (Candida albicans [21]): 8 µM; MIC95 (Candida albicans [22]): 4 µM; MIC95 [23]: 4 µM; MFC (Candida albicans [24]): 4 µM; MFC (Candida albicans [25]): 32 µM; MIC95 (Candida albicans [26]): 8 µM; MIC95 (Candida albicans [27]): 2 µM |
| H-IIRRIRRII-NH2 | > 64 | > 128 | > 64 | > 64 | > 64 | 64 | 32 | 64 | > 64 | > 64 | 4 | 64 | 64 | 64 | 32 | > 64 | 32 | 32 | 64 | 32 | viability at 24 h, up to 64 µM [28]: 70 to 80%; MIC (Escherichia coli [19]): 64 µM; MIC95 (Candida albicans [20]): > 64 µM; MFC (Candida albicans [21]): 64 µM; MIC95 (Candida albicans [22]): > 64 µM; MIC95 [23]: 64 µM; MFC (Candida albicans [24]): > 64 µM; MFC (Candida albicans [25]): > 64 µM; MIC95 (Candida albicans [26]): 64 µM; MIC95 (Candida albicans [27]): > 64 µM |
